Experimental data from different studies.
Each line is one published result; the experiments were not run side by side.
Read-out: enzyme activity
Mode: inhibitor
HIPK4: Homeodomain-interacting protein kinase 4 (HIPK4, Homo sapiens, UniProt Q8NE63)
TcPGFS: TcPGFS (Trypanosoma cruzi, UniProt Q8I6L9)
MARK2: Serine/threonine-protein kinase MARK2 (MARK2, Homo sapiens, UniProt Q7KZI7)

Structure (SMILES)	target	method	tested at	time	remaining activity
O=C(O)c1ccc2c(c1)nc(Nc1ccc(Cl)cc1)c1ncncc12	HIPK4	radiometric	1 µM	–	62%
CC1(C)CCC2=C(O1)c1ccccc1C(=O)C2=O	TcPGFS	–	200 µM	–	86%
CCCOc1ccc(OC)c(F)c1C(=O)c1ccc(C(=O)N[C@@H]2CNC[C@H]2NC(=O)c2ccc3[nH]ncc3c2)cc1	Ribosomal protein S6 kinase alpha-1 (Rps6ka1, Rattus norvegicus, UniProt Q63531)	–	0.1 µM	–	119%
NS(=O)(=O)c1ccc(CNc2ccnc(Nc3cccc(NC(=O)N4CCCC4)c3)n2)cc1	MARK2	radiometric	1 µM	–	115%
O=C(O)c1ccc2c(c1)nc(Nc1cccc(F)c1)c1ccncc12	HIPK4	radiometric	1 µM	–	1%
CC1=CC(=O)c2ccccc2C1=O	TcPGFS	–	200 µM	–	68%
CC[C@H](C)[C@H](NC(=O)[C@H](CCC(N)=O)NC(=O)[C@H](CC(C)C)NC(=O)[C@H](CCSC)NC(=O)[C@H](CCCCN)NC(=O)[C@H](CO)NC(=O)[C@H](CO)NC(=O)[C@H](CCSC)NC(=O)[C@H](CC(C)C)NC(=O)[C@H](CC(N)=O)NC(=O)[C@@H](NC(=O)[C@@H](NC(=O)[C@H](CO)NC(=O)[C@H](CC(C)C)NC(=O)[C@H](CS)NC(=O)[C@H](CCCNC(=N)N)NC(=O)[C@H](CC(=O)O)NC(=O)[C@H](Cc1c[nH]c2ccccc12)NC(=O)[C@H](Cc1ccccc1)NC(=O)[C@H](C)NC(=O)[C@H](CCC(=O)O)NC(=O)[C@@H](N)CCCCN)C(C)C)[C@@H](C)CC)C(=O)N[C@@H](CC(N)=O)C(=O)N[C@@H](C)C(=O)O	Cyclin-dependent kinase 5, with p25 (CDK5, Homo sapiens, UniProt Q00535)	radiometric	50 µM	20 min	80%
COc1cccc(CCNc2nc3cc(C(=O)O)ccc3c3cncnc23)c1	HIPK4	radiometric	1 µM	–	135%
Cc1ccc(C(=O)Nc2ccc(CN3CCN(C)CC3)c(C(F)(F)F)c2)cc1C#Cc1cnc2cccnn12	Uncharacterized serine/threonine-protein kinase SBK3 (SBK3, Homo sapiens, UniProt P0C264)	–	23.5 nM	–	89%
COc1cc(Cl)c(C(=O)N[C@@H](CN[C@H]2CC[C@@H](N)CC2)Cc2ccc(C#N)cc2)cc1-c1ccc(CN[C@H](C)c2ccc(C)cc2)o1	Cyclin-dependent kinase-like 2 (CDKL2, Homo sapiens, UniProt Q92772)	–	1 µM	–	93%
O=C(O)c1ccc2c(c1)nc(Nc1ccccc1)c1ncncc12	HIPK4	radiometric	1 µM	–	103%
Brc1cnc(Nc2cccc(CN3CCOCC3)c2)nc1NCCc1c[nH]cn1	MARK2	radiometric	1 µM	–	5%
